The values that follow come from the M2OR odorant receptor database.

Each structure is given as a SMILES string. Changes are numbered by the printed parent chain.

Holding throughout (conditions): stereoisomer not certain
For one assay, the target named is T1, OR2W1 (Homo sapiens) (UniProt Q9Y3N9).
T1 sequence (whole entry): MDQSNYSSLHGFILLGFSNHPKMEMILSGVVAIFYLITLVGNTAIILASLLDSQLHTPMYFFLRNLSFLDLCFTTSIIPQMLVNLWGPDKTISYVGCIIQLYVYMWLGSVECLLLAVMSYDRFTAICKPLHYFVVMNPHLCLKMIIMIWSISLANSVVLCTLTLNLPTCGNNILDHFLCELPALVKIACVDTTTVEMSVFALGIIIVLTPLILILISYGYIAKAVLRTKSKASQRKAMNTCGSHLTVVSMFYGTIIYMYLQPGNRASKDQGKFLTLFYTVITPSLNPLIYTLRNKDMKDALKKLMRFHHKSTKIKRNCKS
A digest of the protocol:
(§1)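 Values were gathered from published papers (main text and supplementary material), with extra details requested from the original authors when needed, and checked for typos and inconsistencies. Each receptor–molecule pair is called responsive (active) if the original authors judged the measured signal statistically different from baseline, and non-responsive (inactive) otherwise. Assay methods varied by source, often transient mammalian cell-line luciferase assays. Recorded details include cell line, G-protein, co-transfected protein and tags.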

The target of the next assay is T2, OR2T7 (Homo sapiens) (UniProt P0C7T2).
T2 sequence (whole entry): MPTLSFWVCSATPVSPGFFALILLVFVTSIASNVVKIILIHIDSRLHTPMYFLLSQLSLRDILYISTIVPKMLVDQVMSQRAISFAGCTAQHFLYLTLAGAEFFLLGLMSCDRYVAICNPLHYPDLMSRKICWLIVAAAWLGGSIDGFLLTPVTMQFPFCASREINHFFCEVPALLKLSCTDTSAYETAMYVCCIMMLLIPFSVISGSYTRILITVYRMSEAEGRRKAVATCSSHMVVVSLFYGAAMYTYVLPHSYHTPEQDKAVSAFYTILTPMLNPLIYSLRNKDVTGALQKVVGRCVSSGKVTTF
Summed up: as §1

The target of a further assay is T3, OR2T8 (Homo sapiens) (UniProt A6NH00).
T3 sequence (whole entry): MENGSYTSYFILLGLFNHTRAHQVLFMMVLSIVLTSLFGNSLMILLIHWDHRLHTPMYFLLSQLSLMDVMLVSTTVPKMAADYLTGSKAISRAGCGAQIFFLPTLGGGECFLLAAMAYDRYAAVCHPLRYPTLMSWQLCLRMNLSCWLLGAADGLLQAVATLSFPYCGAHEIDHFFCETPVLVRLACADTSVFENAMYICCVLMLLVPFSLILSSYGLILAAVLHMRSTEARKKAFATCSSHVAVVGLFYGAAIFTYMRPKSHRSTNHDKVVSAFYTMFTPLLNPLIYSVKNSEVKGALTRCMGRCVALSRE
Summed up:
as §1

A further assay concerns the target T4, OR2V1 (Homo sapiens) (UniProt Q8NHB1).
T4 sequence (whole entry): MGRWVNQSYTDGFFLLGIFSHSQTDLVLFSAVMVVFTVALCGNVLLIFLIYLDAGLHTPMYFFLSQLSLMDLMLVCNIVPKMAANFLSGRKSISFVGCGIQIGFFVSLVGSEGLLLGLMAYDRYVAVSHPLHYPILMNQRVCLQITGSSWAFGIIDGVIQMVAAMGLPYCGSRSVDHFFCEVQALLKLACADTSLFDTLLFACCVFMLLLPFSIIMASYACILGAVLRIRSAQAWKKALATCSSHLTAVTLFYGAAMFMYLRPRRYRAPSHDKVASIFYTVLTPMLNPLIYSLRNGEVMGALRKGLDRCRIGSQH
A digest of the protocol: as §1

The next assay addresses T5, OR2V2 (Homo sapiens) (UniProt Q96R30).
T5 sequence (whole entry): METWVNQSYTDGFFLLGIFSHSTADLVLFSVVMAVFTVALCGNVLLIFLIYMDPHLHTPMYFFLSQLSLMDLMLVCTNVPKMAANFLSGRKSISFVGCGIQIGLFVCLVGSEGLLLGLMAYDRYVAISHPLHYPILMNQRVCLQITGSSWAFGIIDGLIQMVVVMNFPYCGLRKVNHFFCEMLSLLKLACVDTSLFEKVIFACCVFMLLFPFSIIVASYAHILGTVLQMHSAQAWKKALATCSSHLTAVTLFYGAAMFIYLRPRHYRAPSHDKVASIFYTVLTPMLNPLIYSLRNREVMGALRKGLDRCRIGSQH
A digest of the protocol: as §1

The next assay has as its target T6, OR2W3 (Homo sapiens) (UniProt Q7Z3T1).
T6 sequence (whole entry): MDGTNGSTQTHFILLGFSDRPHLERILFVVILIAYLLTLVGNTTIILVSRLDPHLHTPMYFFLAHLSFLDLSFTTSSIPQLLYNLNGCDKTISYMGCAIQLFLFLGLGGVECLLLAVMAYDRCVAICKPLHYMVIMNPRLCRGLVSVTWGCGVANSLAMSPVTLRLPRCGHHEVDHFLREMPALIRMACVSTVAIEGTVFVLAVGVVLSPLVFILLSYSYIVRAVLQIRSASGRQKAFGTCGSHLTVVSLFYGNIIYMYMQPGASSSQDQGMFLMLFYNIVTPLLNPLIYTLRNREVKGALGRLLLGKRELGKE
A digest of the protocol:
as §1

The next assay has as its target T7, OR2W5P (Homo sapiens) (UniProt A6NFC9).
T7 sequence (whole entry): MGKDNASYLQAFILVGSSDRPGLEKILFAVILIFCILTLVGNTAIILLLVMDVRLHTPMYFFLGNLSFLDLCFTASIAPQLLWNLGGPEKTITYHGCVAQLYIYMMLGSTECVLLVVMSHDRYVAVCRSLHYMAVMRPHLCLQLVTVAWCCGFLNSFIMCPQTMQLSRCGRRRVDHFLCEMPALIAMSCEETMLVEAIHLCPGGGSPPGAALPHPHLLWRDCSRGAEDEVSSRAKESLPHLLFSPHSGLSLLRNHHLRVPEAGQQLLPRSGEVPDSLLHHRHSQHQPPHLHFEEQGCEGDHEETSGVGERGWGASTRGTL
Summed up: as §1

The next assay deals with T8, OR2Y1 (Homo sapiens) (UniProt Q8NGV0).
T8 sequence (whole entry): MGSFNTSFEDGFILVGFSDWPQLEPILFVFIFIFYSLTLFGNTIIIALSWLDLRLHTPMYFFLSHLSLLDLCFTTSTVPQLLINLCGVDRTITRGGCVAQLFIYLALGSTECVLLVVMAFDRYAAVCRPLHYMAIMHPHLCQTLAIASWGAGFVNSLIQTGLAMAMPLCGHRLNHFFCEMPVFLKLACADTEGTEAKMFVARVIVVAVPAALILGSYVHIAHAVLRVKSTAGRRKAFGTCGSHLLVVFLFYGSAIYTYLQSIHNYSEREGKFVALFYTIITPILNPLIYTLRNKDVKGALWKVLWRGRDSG
Summed up:
as §1

For the next assay, the target named is T9, OR2Z1 (Homo sapiens) (UniProt Q8NG97).
T9 sequence (whole entry): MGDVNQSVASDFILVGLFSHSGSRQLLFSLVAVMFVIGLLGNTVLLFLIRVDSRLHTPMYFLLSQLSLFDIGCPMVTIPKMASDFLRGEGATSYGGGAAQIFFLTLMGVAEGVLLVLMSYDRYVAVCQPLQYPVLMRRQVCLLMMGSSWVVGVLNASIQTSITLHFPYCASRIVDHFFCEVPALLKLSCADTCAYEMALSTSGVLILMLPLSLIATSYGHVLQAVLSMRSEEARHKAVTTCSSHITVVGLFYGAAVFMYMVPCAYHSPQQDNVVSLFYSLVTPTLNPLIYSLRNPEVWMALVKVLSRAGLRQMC
A digest of the protocol: as §1

Another assay deals with T10, OR3A1 (Homo sapiens) (UniProt P47881).
T10 sequence (whole entry): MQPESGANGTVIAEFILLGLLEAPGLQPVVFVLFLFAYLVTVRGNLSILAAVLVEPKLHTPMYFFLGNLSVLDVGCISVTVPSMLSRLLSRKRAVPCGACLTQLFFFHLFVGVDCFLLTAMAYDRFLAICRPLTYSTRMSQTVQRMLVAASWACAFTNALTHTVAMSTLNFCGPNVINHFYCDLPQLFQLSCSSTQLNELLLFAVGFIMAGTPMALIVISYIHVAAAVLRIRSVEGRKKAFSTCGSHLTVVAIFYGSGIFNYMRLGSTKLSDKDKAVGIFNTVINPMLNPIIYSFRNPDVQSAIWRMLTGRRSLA
A digest of the protocol: as §1

Another assay addresses T11, OR3A2 (Homo sapiens) (UniProt P47893).
T11 sequence (whole entry): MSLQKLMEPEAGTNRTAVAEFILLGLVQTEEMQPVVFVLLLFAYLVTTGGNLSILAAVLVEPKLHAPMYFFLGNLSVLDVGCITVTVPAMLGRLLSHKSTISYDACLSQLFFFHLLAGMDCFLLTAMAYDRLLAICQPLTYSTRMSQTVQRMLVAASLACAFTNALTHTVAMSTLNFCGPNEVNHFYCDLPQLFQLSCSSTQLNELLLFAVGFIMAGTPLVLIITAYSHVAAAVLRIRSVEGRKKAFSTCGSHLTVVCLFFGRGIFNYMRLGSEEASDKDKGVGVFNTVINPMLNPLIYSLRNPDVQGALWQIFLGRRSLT
A digest of the protocol: as §1

The target of another assay is T12, OR3A3 (Homo sapiens) (UniProt P47888).
T12 sequence (whole entry): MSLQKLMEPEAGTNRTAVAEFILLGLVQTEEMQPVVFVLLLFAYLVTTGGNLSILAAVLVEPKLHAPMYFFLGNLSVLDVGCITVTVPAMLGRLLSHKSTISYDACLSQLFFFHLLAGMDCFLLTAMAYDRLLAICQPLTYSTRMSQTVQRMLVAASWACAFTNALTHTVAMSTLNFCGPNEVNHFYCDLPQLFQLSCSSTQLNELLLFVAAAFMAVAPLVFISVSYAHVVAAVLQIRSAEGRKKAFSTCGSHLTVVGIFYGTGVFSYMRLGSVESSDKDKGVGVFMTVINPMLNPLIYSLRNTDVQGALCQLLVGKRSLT
A digest of the protocol:
as §1

In a further assay the test system is T13, OR2T6 C23G.
T13 sequence (whole entry): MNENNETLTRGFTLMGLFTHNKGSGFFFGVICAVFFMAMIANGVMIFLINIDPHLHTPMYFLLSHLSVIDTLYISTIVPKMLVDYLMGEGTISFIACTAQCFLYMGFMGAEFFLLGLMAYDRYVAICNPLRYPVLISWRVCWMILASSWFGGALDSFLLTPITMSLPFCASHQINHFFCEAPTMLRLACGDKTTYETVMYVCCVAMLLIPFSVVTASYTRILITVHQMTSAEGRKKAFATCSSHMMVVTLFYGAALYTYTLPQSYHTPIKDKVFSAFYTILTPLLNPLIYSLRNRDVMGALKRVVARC
A digest of the protocol:
as §1

In a further assay the test system is T14, OR2T7.
T14 sequence (whole entry): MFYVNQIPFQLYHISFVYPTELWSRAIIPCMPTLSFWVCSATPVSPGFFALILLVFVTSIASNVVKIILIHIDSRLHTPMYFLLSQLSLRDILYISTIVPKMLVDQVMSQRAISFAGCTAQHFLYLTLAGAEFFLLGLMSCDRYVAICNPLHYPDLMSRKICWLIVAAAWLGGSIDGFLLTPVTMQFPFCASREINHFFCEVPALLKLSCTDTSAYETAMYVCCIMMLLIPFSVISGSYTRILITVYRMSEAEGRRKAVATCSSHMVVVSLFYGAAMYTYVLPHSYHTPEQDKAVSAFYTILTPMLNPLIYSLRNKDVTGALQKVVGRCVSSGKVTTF
Summed up:
as §1

Another assay concerns T15, OR2W1 G96V.
T15 sequence (whole entry): T1 sequence (whole entry) with G96V
A digest of the protocol:
as §1

A further assay concerns T16, OR2Y1.
T16 sequence (whole entry): T8 sequence (whole entry) with V200L
Summed up: as §1

For the next assay, the system named is T17, OR3A1.
T17 sequence (whole entry): T10 sequence (whole entry) with R125Q
A digest of the protocol: as §1

The subject of the next assay is T18, OR3A2 R317K.
T18 sequence (whole entry): T11 sequence (whole entry) with R317K
A digest of the protocol: as §1

Assay [1] has as its system T19, OR2W1.
T19 sequence (whole entry): T1 sequence (whole entry) with D296N
A digest of the protocol:
as §1

The test system of assay [2] is T20, OR2W1.
T20 sequence (whole entry): T1 sequence (whole entry) with M81V
Summed up:
as §1
This is another data set of the same source.

For the compound `CCCCOC=O`, the “odorant receptor agonist call” value with OR2W1 (Homo sapiens) was “active”.

For the compound `CC(CO)CS` (centres undefined), the “odorant receptor agonist call” value in the assay with OR2T7 (Homo sapiens), with OR2T8 (Homo sapiens), with OR2V1 (Homo sapiens), in the assay with OR2V2 (Homo sapiens), in the assay with OR2W1 (Homo sapiens) and with OR2W3 (Homo sapiens) was “inactive” throughout. Moreover, the “odorant receptor agonist call” value with OR2W5P (Homo sapiens), with OR2Y1 (Homo sapiens), with OR2Z1 (Homo sapiens), with OR3A1 (Homo sapiens), in the assay with OR3A2 (Homo sapiens) and with OR3A3 (Homo sapiens) was “inactive” each time.

For the compound `Cc1cnc(C)c(C)n1`, the “odorant receptor agonist call” value with OR2T6 C23G, in the assay with OR2T7, in the assay with OR2T8 (Homo sapiens), in the assay with OR2V1 (Homo sapiens), in the assay with OR2V2 (Homo sapiens) and with OR2W1 (Homo sapiens) was “inactive” each time. Besides, the “odorant receptor agonist call” value in the assay with OR2W1 G96V, with OR2W3 (Homo sapiens), with OR2W5P (Homo sapiens), in the assay with OR2Y1 (Homo sapiens), with OR2Y1 and in the assay with OR2Z1 (Homo sapiens) was “inactive” throughout. The “odorant receptor agonist call” value with OR3A1 (Homo sapiens), in the assay on OR3A1, with OR3A2 (Homo sapiens), in the assay on OR3A2 R317K and with OR3A3 (Homo sapiens) was “inactive” in each case.

Turning to `CCCCCC(=O)C(C)C(C)=O` (centres undefined), the “odorant receptor agonist call” value with OR2T7 (Homo sapiens), in the assay with OR2T8 (Homo sapiens), with OR2V1 (Homo sapiens), with OR2V2 (Homo sapiens), in the assay with OR2W1 (Homo sapiens) and with OR2W3 (Homo sapiens) was “inactive” throughout. For the same compound, the “odorant receptor agonist call” value with OR2W5P (Homo sapiens), with OR2Y1 (Homo sapiens), in the assay with OR2Z1 (Homo sapiens), with OR3A1 (Homo sapiens), in the assay with OR3A2 (Homo sapiens) and with OR3A3 (Homo sapiens) was “inactive” throughout. Besides, the “odorant receptor agonist call” value in the assay on OR2W1 [1] and in the assay on OR2W1 [2] was “active” in each case.

Turning to `CSSSC`, the “odorant receptor agonist call” value with OR2W1 (Homo sapiens) is “active”.

For `CCC(C)CCC(=O)[O-]` (centres undefined), the “odorant receptor agonist call” value with OR2W1 (Homo sapiens) was “active”.

As for `CCCCC(C)CCC(=O)O` (centres undefined), the “odorant receptor agonist call” value in the assay with OR2W1 (Homo sapiens) was “inactive”.

With `CC=CC(=O)C1=C(C)CCCC1(C)C`, in the assay with OR2W1 (Homo sapiens), the “odorant receptor agonist call” value is “inactive”.

For `C=CC(=O)CC=CCC`, the “odorant receptor agonist call” value in the assay with OR2W1 (Homo sapiens) is “inactive”.
